What is called IC50 is the concentration that inhibits the measured activity by half.

The target in this experiment is Disintegrin and metalloproteinase domain-containing protein 17 (Homo sapiens) (UniProt P78536). As to the kind of experiment: ADAM17 inhibitor potency, late-stage follow-up, ADAM17 exosite inhibitor project, biochemical, QFRET peptide cleavage, IC50 (AID 743337). The conditions noted are these: recombinant ADAM17, QFRET peptide cleavage, fluorescence 3 h. The method in brief:
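Detection: fluorescence gain from peptide cleavage, excitation 359 nm, emission 460 nm; test system: ADAM17 metalloprotease enzyme, cell-free biochemical assay; input: 2X ADAM17 solution, 20 nM; read-out: IC50 from four-parameter sigmoidal dose-response fit; timing: 30 min compound-enzyme preincubation, then 3 h substrate cleavage, 25 °C; benchmarks: 1 µM marimastat and DMSO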

Active and inactive are the calls of the source.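 The calls were made as follows: active = IC50 of 10 µM or lower; inactive = IC50 above 10 µM.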

Sequence of Disintegrin and metalloproteinase domain-containing protein 17 (Homo sapiens) (P78536 215-824 limits assumed): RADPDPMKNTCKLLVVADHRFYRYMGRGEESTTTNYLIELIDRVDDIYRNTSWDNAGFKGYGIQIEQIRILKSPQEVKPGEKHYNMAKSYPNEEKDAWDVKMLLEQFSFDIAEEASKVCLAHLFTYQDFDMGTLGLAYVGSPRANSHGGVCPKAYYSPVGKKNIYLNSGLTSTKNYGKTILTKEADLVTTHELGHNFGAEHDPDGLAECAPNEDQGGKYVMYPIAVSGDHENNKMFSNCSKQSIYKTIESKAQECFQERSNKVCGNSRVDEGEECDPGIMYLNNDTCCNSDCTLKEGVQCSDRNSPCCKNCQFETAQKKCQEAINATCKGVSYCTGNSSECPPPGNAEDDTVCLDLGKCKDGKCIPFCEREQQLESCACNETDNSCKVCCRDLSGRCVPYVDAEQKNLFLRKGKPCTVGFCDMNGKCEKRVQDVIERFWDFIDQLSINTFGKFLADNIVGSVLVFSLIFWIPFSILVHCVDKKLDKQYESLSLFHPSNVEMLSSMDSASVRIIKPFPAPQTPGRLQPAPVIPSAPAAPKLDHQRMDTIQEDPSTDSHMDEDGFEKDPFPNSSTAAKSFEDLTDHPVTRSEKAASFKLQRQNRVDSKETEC

Turning to `C=C(C)COc1ccc(-c2[nH]ncc2Oc2ccc(OC)cc2)c(O)c1`, the IC50 was > 69.5 µM (inactive). The value for `Cc1ccc(OCC(O)Cn2c3ccccc3c3ccccc32)cc1` (centres undefined) was > 69.5 µM (inactive). In the case of `Cc1csc(-c2cnn(-c3ccccc3)c2NC(=O)c2ccc(C(F)(F)F)cc2)n1` it was > 69.5 µM (inactive). The value for `COc1ccc(-c2ccc(-c3noc(-c4cccc(OC)c4)n3)c(OC)n2)cc1` was > 69.5 µM (inactive); that for `O=C1NC(=O)C(Cc2ccc(Cl)cc2)(c2ccccc2)N1` (centres undefined) was 3.76 µM; that for `Cc1ccc(CC2(c3ccccc3)NC(=O)NC2=O)cc1` (centres undefined) was “inactive”. As for `CCCCN(Cc1ccccc1)S(=O)(=O)c1cc(Br)cc2c1N(C(C)=O)C(C)C2` (centres undefined), the IC50 was > 69.5 µM (inactive). In the case of `COc1ccccc1NS(=O)(=O)c1cccc(NC(=O)Nc2ccc(Cl)cc2)c1` it was > 69.5 µM (inactive); in that of `O=C(CN(Cc1cccs1)S(=O)(=O)c1ccc(S(=O)(=O)NC2CCCCC2)cc1)Nc1ccccc1`, > 69.5 µM (inactive); in that of `O=C(Nc1ccc(OCC(F)(F)C(F)(F)F)c(C(F)(F)F)c1)c1ccc(F)cc1`, > 69.5 µM (inactive). The value for `CCOc1ccc(NC(=O)CC2SC(=O)N(c3ccccc3)C2=O)cc1` (centres undefined) was 7.83 µM; that for `C=C(C)COc1ccc(-c2n[nH]c(C)c2Oc2ccccc2OC)c(O)c1` was > 69.5 µM (inactive); that for `O=C(O)CCC(=O)c1c[nH]c2ccccc12` was “inactive”. The value for `C=C(C)COc1ccc(-c2[nH]ncc2Oc2cccc(OC)c2)c(O)c1` was > 69.5 µM (inactive).

Turning to `O=C(Nc1ccc(OCC(F)(F)C(F)(F)F)c(C(F)(F)F)c1)c1ccc(Br)cc1`, the IC50 was > 69.5 µM (inactive). Take `COc1cccc(C(=O)NNC(=O)C(=O)Nc2ccc(C)c(Cl)c2)c1`: the IC50 was > 69.5 µM (inactive). The value for `O=C(Nc1ccc(OCC(F)(F)C(F)F)c(C(F)(F)F)c1)c1ccc(Cl)cc1` was > 69.5 µM (inactive); that for `CS(=O)(=O)N(CC(=O)Nc1ccccc1Sc1ccccc1)c1cccc(Br)c1` was > 69.5 µM (inactive); that for `Oc1cc2c(cc1C(c1ccc(Cl)c(Cl)c1)N1CCCC1)OCO2` (centres undefined) was “inactive”. The value for `Cc1ccc(S(=O)(=O)Nc2ccc(Cl)cc2)cc1NC(=O)c1cc2c(s1)CCCC2` was > 69.5 µM (inactive); that for `O=S(=O)(NCC(Nc1ccc(Cl)cc1)c1ccccc1)c1ccc(Cl)cc1` (centres undefined) was > 69.5 µM (inactive). In the case of `COc1ccc2nc(SCC(=O)Nc3ccc(S(=O)(=O)N4CCCC4)cc3)c(C#N)cc2c1` it was > 69.5 µM (inactive). On to `CCCOC(=O)c1ccc(Oc2cn[nH]c2-c2ccc(OCC)cc2O)cc1`, for which the IC50 is > 69.5 µM (inactive). In the case of `O=S(=O)(NCC(Nc1ccc(Cl)cc1)c1ccccc1)c1ccccc1` (centres undefined) it was > 69.5 µM (inactive).

(Values after PubChem BioAssay AID743337 (The Scripps Research Institute Molecular Screening Center, 2014).)
